Key:
[1] = molecular target: T1, Cannabinoid receptor 2 (Homo sapiens, UniProt P34972); test: Displacement of [3H]CP-55940 from human CB2 receptor expressed in human U87 cells after 1 hr by scintillation counting; type: cell-based, U-87MG ATCC
Procedure, shortened: (§1)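 Membranes from lentivirally transduced U87 glioblastoma cells stably expressing hCB1 or hCB2, sorted on an mKateS158A co-reporter. Cells at 80–90% confluence were homogenised in 50 mM Tris-HCl, 5 mM MgCl2, 2.5 mM EDTA, pH 7.4. Aliquots of 30–50 μg protein were incubated 1 h at 4°C with 2.8 nM [3H]CP-55,940 plus graded compound concentrations, then GF/C-filtered. Ki was derived from the competition curves.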

[2] = organism: Homo sapiens; test: Selectivity ratio of Ki for human CB1 receptor to Ki for human CB2 receptor
[3] = molecular target: T2, Cannabinoid receptor 1 (Homo sapiens, UniProt P21554); test: Displacement of [3H]CP-55940 from human CB1 receptor expressed in human U87 cells after 1 hr by scintillation counting; type: cell-based, U-87MG ATCC; procedure, shortened: as §1
[4] = Selectivity ratio of Ki for CB1 receptor to Ki for CB2 receptor
[5] = molecular target: T2, Cannabinoid receptor 1; test: Binding affinity to CB1 receptor
[6] = molecular target: T1, Cannabinoid receptor 2; test: Binding affinity to CB2 receptor

T2 sequence (P21554 whole entry): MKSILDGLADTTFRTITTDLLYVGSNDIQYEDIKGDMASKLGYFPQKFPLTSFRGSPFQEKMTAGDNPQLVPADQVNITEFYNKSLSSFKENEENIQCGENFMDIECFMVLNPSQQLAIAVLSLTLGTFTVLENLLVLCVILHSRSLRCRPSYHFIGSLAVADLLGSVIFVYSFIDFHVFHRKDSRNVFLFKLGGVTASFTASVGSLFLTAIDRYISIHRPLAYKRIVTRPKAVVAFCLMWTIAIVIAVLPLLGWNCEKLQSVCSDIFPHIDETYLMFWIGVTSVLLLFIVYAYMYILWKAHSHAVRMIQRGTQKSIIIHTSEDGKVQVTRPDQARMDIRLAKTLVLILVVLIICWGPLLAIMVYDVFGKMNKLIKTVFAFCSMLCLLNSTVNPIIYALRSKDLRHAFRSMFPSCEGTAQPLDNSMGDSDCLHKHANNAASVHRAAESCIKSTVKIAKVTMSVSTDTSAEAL
T1 sequence (P34972 whole entry): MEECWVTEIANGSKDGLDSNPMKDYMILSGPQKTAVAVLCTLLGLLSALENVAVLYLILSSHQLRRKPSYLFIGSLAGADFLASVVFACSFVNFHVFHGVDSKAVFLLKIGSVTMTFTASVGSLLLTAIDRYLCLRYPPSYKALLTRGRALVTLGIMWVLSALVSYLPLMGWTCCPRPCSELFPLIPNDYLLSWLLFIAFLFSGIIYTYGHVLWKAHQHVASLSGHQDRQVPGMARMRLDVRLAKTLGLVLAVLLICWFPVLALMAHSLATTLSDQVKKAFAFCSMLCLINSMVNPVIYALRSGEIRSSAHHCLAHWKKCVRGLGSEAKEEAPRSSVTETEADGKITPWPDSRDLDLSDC

Compound | Ki [1] | Ratio Ki [2] | Ki [3] | Ratio Ki [4] | Ki [6] | also measured
COc1ccc2cc(C(=O)NCCF)c(=O)[nH]c2c1OC | > 10 µM | > 1 | > 10 µM |  |  | 
CCCCCC(C)(C)c1cc(OC)c2c(c1)OC(C)(C)[C@@H]1CCC(C)=C[C@@H]21 |  |  |  | 170 |  | 
CCCCCc1cc2cc(C(=O)NCCc3ccc(F)cc3)c(=O)[nH]c2c(O)c1OC |  |  |  | 66600 | 0.036 nM | Ki [5]: 2400 µM
CCCCOc1c(OC)ccc2cc(C(=O)NCCc3ccc(N)cc3)c(=O)[nH]c12 |  |  |  |  | 22.3 nM | IC50 [6]: 0.00158 µM
CCCCOc1c(OC)ccc2cc(C(=O)NCc3ccc(F)cc3)c(=O)[nH]c12 | 0.0028 µM | > 3570 | > 10 µM |  |  | 
CCCCCc1cc2cc(C(=O)OC)c(=O)[nH]c2c(O)c1OC |  |  |  | 262000 | 0.014 nM | 
CCCCOc1c(OC)ccc2cc(C(=O)NCCc3cn(CCF)nn3)c(=O)[nH]c12 | 2.4 µM | > 4 | > 10 µM |  |  | 
CCCCOc1c(OC)ccc2cc(C(=O)NCc3cn(CCF)nn3)c(=O)[nH]c12 | 0.62 µM | > 16 | > 10 µM |  |  | 
CCCOc1c(OC)ccc2cc(C(=O)NCCc3ccc(F)cc3)c(=O)[nH]c12 |  |  |  | 16000 |  | 
CCCCOc1c(OC)ccc2cc(C(=O)NCCCF)c(=O)[nH]c12 | 0.058 µM | > 172 | > 10 µM |  |  | 
CCCCOc1c(OC)ccc2cc(C(=O)NCCF)c(=O)[nH]c12 | 0.486 µM | > 20.5 | > 10 µM |  |  | 
CCCCCCC(C)(C)c1cc(OC)c(C2CCCC(C)(O)C2)c(OC)c1 (centres undefined) |  |  |  | 220 | 23 nM | Ki [5]: 5.05 µM
Cc1ccc(Cn2nc(C(=O)N[C@@H]3C(C)(C)[C@@H]4CC[C@@]3(C)C4)cc2-c2ccc(Cl)c(C)c2)cc1 |  |  |  | 32 |  | 
COc1ccc2cc(C(=O)NCc3ccc(F)cc3)c(=O)[nH]c2c1OC | > 10 µM | > 1 | > 10 µM |  |  | 
CCCCOc1c(OC)ccc2cc(C(=O)NCC(F)c3ccccc3)c(=O)[nH]c12 (centres undefined) | 0.0008 µM | > 12500 | > 10 µM |  |  | 
COc1ccc2cc(C(=O)NCCc3ccc(F)cc3)c(=O)[nH]c2c1OC | 0.005 µM |  | > 10 µM |  |  | 
COc1ccc2cc(C(=O)NCC(F)c3ccccc3)c(=O)[nH]c2c1OC (centres undefined) | 0.022 µM | > 454 | > 10 µM |  |  | 
CCCCOc1c(OC)ccc2cc(C(=O)O)c(=O)[nH]c12 |  |  |  | 28300 | 0.032 nM | 
CCCCOc1c(OC)ccc2cc(C(=O)NCCc3ccc(F)cc3)c(=O)[nH]c12 | 0.0024 µM | > 4170 | > 10 µM |  |  | 
CCCCOc1c(OC)c([N+](=O)[O-])cc2cc(C(=O)NCCc3ccc(F)cc3)c(=O)[nH]c12 | 0.0014 µM | > 7140 | > 10 µM |  |  | 
CCCCCOc1c(OC)ccc2cc(C(=O)NCCN3CCOCC3)c(=O)n(C)c12 |  |  |  | 11000 |  | 
COc1ccc2c(c1)c(CCN1CCOCC1)c(C)n2C(=O)c1cccc(Cl)c1Cl |  |  |  | 146 | 14 nM | 
Cc1c(C(=O)NN2CCCCC2)nn(-c2ccc(Cl)cc2Cl)c1-c1ccc(Cl)cc1 |  |  |  | 32 |  | 
CCCCCc1cc2cc(C(=O)NCCc3ccc(F)cc3)c(=O)n(C)c2c(O)c1OC |  |  |  | 20100 | 0.043 nM | Ki [5]: 864 µM
CCCCCOc1c(OC)ccc2cc(C(=O)NCCc3ccncc3)c(=O)[nH]c12 |  |  |  | 20800 | 0.01 nM | 

— ChEMBL document CHEMBL1821585, “Fluorinated cannabinoid CB2 receptor ligands: synthesis and in vitro binding characteristics of 2-oxoquinoline derivatives” (Bioorg Med Chem, 2011)
